The structures appear in SMILES notation. In brackets after ≈: the same amount, converted by molar mass. Activity calls are given as the source filed them. No cut-off for these calls is given here. Bounds are passed on as bounds.

The first data set deals with Staphylococcus aureus. As to the kind of experiment: Antimicrobial activity against Staphylococcus aureus SA-1199B expressing wild type norA and co-expressing GrlA A116E mutant by microdilution method. The data set is classed as organism-based. The note with it: in vivo. Put shortly: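 CLSI broth microdilution MIC of the compound alone. Strains: SA-K1902 (norA deleted), SA-K2378 (SA-K1902 carrying norA plus its promoter on multicopy plasmid pCU1), SA-1199B (norA overexpressing, GrlA A116E).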
`CCCOc1ccc(-c2cc(O)c3c(OC)cccc3n2)cc1` registered an MIC of 40.4 µM (≈ 12.5 µg/mL).
Same read-out and setting: the same measure for `CCCOc1ccc(-c2cc(OCCN3CCCCC3)c3cc(OC)c(OC)cc3n2)cc1`: above 222 µM; for `CCCOc1ccc(-c2cc(OCCN3CCCCCC3)c3cc(OC)ccc3n2)cc1`: 28.7 µM (≈ 12.5 µg/mL).
On the same count and under the same terms, the same measure for `CCCOc1ccc(-c2cc(OCCN(CC)CC)c3cc(OC)cc(OC)c3n2)cc1`: above 228 µM; for `CCCOc1ccc(-c2cc(OCCN3CCCCC3)c3cc(OC)cc(OC)c3n2)cc1`: above 222 µM; for `CCCOc1ccc(-c2cc(OCCN(CC)CC)c3cccc(OC)c3n2)cc1`: 245 µM (≈ 100 µg/mL).
On the same count and under the same terms, the same measure for `CCCOc1ccc(-c2cc(OCCN3CCCCC3)c3c(OC)cccc3n2)cc1`: 59.4 µM (≈ 25 µg/mL).
As to `CCCOc1ccc(-c2cc(OCCN3CCNCC3)c3ccc(OC)cc3n2)cc1`, the MIC was determined as 237 µM (≈ 99.9 µg/mL).

The next data set deals with T1, Quinolone resistance protein NorA (Staphylococcus aureus) (UniProt P0A0J7).
T1 sequence (whole entry): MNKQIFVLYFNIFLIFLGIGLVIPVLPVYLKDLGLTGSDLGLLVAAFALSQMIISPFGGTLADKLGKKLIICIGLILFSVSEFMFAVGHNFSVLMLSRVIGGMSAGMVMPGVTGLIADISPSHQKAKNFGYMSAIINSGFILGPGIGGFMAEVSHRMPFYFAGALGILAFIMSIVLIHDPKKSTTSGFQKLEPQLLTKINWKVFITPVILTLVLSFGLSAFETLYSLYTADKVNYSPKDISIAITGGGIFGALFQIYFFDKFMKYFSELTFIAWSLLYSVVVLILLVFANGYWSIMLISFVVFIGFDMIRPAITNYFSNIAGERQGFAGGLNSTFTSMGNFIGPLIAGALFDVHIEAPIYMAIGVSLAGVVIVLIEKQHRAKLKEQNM
Nature of the data set: Inhibition of NorA in Staphylococcus aureus SA-1199B expressing GrlA A116E mutant assessed as minimal potentiating drug concentration causing 8 fold reduction in ciprofloxacin MIC by microdilution method based Checkerboard assay.
Conditions: not given
With `CCCOc1ccc(-c2cc(OCCN3CCCCC3)c3cc(OC)c(OC)cc3n2)cc1`, the Activity came out at 3.13 µg/mL.
On the same count and under the same terms, in the case of `CCCOc1ccc(-c2cc(OCCN3CCCCCC3)c3cc(OC)ccc3n2)cc1` it was below 3.13 µg/mL; in that of `CCCOc1ccc(-c2cc(OCCN(CC)CC)c3cc(OC)cc(OC)c3n2)cc1`, 6.25 µg/mL; in that of `CCCOc1ccc(-c2cc(OCCN3CCCCC3)c3cc(OC)cc(OC)c3n2)cc1`, 6.25 µg/mL.
With `CCCOc1ccc(-c2cc(OCCN3CCNCC3)c3ccc(OC)cc3n2)cc1`, the Activity was 6.25 µg/mL.

For another data set, the system named is Staphylococcus aureus. Nature of the data set: Synergistic potentiation of ciprofloxacin-induced antimicrobial activity against Staphylococcus aureus SA-1199 at 0.78 to 100 ug/ml by microdilution method based Checkerboard assay. The data set is classed as functional, organism-based.
Conditions: not given
For the molecule `CCCOc1ccc(-c2cc(OCCN3CCCCC3)c3cc(OC)c(OC)cc3n2)cc1`, the inhibition result is “Active”.
Same read-out and setting: the same measure for `CCCOc1ccc(-c2cc(OCCN3CCCCCC3)c3cc(OC)ccc3n2)cc1`: “Active”.
The same measure, in the same setting: in the case of `CCCOc1ccc(-c2cc(OCCN(CC)CC)c3cc(OC)cc(OC)c3n2)cc1` it was “Active”; in that of `CCCOc1ccc(-c2cc(OCCN3CCCCC3)c3cc(OC)cc(OC)c3n2)cc1`, “Active”; in that of `CCCOc1ccc(-c2cc(OCCN3CCNCC3)c3ccc(OC)cc3n2)cc1`, “Active”.

A further data set concerns the target T1, Quinolone resistance protein NorA (Staphylococcus aureus). As to the kind of experiment: Inhibition of NorA in Staphylococcus aureus SA-1199B expressing GrlA A116E mutant assessed as reduction in EtBr efflux at 50 uM incubated for 5 mins by fluorescence based assay.
Conditions: not given
Put shortly: (§1)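 Cells were grown overnight in cation-supplemented Mueller-Hinton broth at 35 °C and subcultured to OD600 0.7–0.8. They were loaded at OD600 0.8 with 25 µM EtBr plus 100 µM CCCP (final) for 20 min at room temperature. Cells were then resuspended in fresh broth with or without compound, 50 µM for the single-point screen or a concentration series for IC50. Fluorescence (ex 485/em 645 nm) was read for 5 min. Inhibition was calculated from the fluorescence decrease versus untreated cells. Biological triplicate, each run twice.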
As to `CCCOc1ccc(-c2cc(O)c3c(OC)cccc3n2)cc1`, the inhibition turned out to be 91.4%.
For `CCCOc1ccc(-c2cc(OCCN3CCCCC3)c3cc(OC)c(OC)cc3n2)cc1`, the inhibition was found to be 92.1%.
The same measure, in the same setting: the same measure for `CCCOc1ccc(-c2cc(OCCN3CCCCCC3)c3cc(OC)ccc3n2)cc1`: 92.2%.
For `CCCOc1ccc(-c2cc(OCCN(CC)CC)c3cc(OC)cc(OC)c3n2)cc1`, the inhibition stood at 92.4%.
Take `CCCOc1ccc(-c2cc(OCCN3CCCCC3)c3cc(OC)cc(OC)c3n2)cc1`: the inhibition was found to be 93.8%.
Still for that read-out and setting: the same measure for `CCCOc1ccc(-c2cc(OCCN(CC)CC)c3cccc(OC)c3n2)cc1`: 83.1%.
The same measure, in the same setting: the same measure for `CCCOc1ccc(-c2cc(OCCN3CCCCC3)c3c(OC)cccc3n2)cc1`: 83.4%; for `CCCOc1ccc(-c2cc(OCCN3CCNCC3)c3ccc(OC)cc3n2)cc1`: 100%.

A further data set deals with Staphylococcus aureus. As to the kind of experiment: Antimicrobial activity against Staphylococcus aureus SA-1199B expressing wild type norA by microdilution method. The data set is classed as organism-based. The note with it: in vivo. Put shortly:
(§2)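 Broth microdilution MIC per CLSI guidelines. ATCC 25923 is norA wild-type. SA-1199B overexpresses norA and carries an A116E GrlA substitution.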
(In broth dilution the organism is exposed to a series of concentrations in liquid medium.)
As to `CCCOc1ccc(-c2cc(OCCN3CCCCC3)c3cc(OC)c(OC)cc3n2)cc1`, the MIC was above 100 µg/mL.
The same measure, in the same setting: in the case of `CCCOc1ccc(-c2cc(OCCN3CCCCCC3)c3cc(OC)ccc3n2)cc1` it was 25 µg/mL (≈ 57.5 µM); in that of `CCCOc1ccc(-c2cc(OCCN(CC)CC)c3cc(OC)cc(OC)c3n2)cc1`, above 100 µg/mL; in that of `CCCOc1ccc(-c2cc(OCCN3CCCCC3)c3cc(OC)cc(OC)c3n2)cc1`, above 100 µg/mL.
Same read-out and setting: in the case of `CCCOc1ccc(-c2cc(OCCN3CCNCC3)c3ccc(OC)cc3n2)cc1` it was 100 µg/mL (≈ 237 µM).

In another data set the test system is Staphylococcus aureus. As to the kind of experiment: Synergistic potentiation of ciprofloxacin-induced antimicrobial activity against wild type Staphylococcus aureus ATCC 25923 at 0.78 to 100 ug/ml by microdilution method based Checkerboard assay. The data set is classed as functional, organism-based.
Conditions: not given
Regarding `CCCOc1ccc(-c2cc(OCCN3CCCCC3)c3cc(OC)c(OC)cc3n2)cc1`, the “synergistic potentiation of ciprofloxacin activity” value (shortened to “synergistic potentiation”) was “Active”.
On the same count and under the same terms, in the case of `CCCOc1ccc(-c2cc(OCCN3CCCCCC3)c3cc(OC)ccc3n2)cc1` it was “Active”; in that of `CCCOc1ccc(-c2cc(OCCN(CC)CC)c3cc(OC)cc(OC)c3n2)cc1`, “Active”.
Regarding `CCCOc1ccc(-c2cc(OCCN3CCCCC3)c3cc(OC)cc(OC)c3n2)cc1`, the “synergistic potentiation” value was “Active”.
For the molecule `CCCOc1ccc(-c2cc(OCCN3CCNCC3)c3ccc(OC)cc3n2)cc1`, the “synergistic potentiation” value was “Active”.

A further data set has as its target T1, Quinolone resistance protein NorA (Staphylococcus aureus). As to the kind of experiment: Inhibition of NorA in Staphylococcus aureus SA-1199B expressing GrlA A116E mutant assessed as synergistic potentiation of ciprofloxacin-induced antimicrobial activity at 0.78 to 100 ug/ml by microdilution method based Checkerboard assay.
Conditions: not given
For the molecule `CCCOc1ccc(-c2cc(OCCN3CCCCC3)c3cc(OC)c(OC)cc3n2)cc1`, the inhibition result is “Active”.
Still for that read-out and setting: in the case of `CCCOc1ccc(-c2cc(OCCN3CCCCCC3)c3cc(OC)ccc3n2)cc1` it was “Active”; in that of `CCCOc1ccc(-c2cc(OCCN(CC)CC)c3cc(OC)cc(OC)c3n2)cc1`, “Active”.
As to `CCCOc1ccc(-c2cc(OCCN3CCCCC3)c3cc(OC)cc(OC)c3n2)cc1`, the inhibition result was “Active”.
Same read-out and setting: in the case of `CCCOc1ccc(-c2cc(OCCN3CCNCC3)c3ccc(OC)cc3n2)cc1` it was “Active”.

For another data set, the system named is Staphylococcus aureus. Nature of the data set: Antimicrobial activity against Staphylococcus aureus ATCC 25923 by microdilution method. The data set is classed as organism-based. Conditions: in vivo. In outline: as §2
The molecule `CCCOc1ccc(-c2cc(OCCN3CCCCC3)c3cc(OC)c(OC)cc3n2)cc1` came in with an MIC of 100 µg/mL (≈ 222 µM).
The same measure, in the same setting: in the case of `CCCOc1ccc(-c2cc(OCCN3CCCCCC3)c3cc(OC)ccc3n2)cc1` it was 12.5 µg/mL (≈ 28.8 µM); in that of `CCCOc1ccc(-c2cc(OCCN(CC)CC)c3cc(OC)cc(OC)c3n2)cc1`, 100 µg/mL (≈ 228 µM).
On the same count and under the same terms, the same measure for `CCCOc1ccc(-c2cc(OCCN3CCCCC3)c3cc(OC)cc(OC)c3n2)cc1`: 100 µg/mL (≈ 222 µM); for `CCCOc1ccc(-c2cc(OCCN3CCNCC3)c3ccc(OC)cc3n2)cc1`: 100 µg/mL (≈ 237 µM).

Another data set addresses Quinolone resistance protein NorA (Staphylococcus aureus, UniProt P0A0J7, A116E). As to the kind of experiment: Inhibition of NorA in Staphylococcus aureus SA-1199B expressing GrlA A116E mutant assessed as reduction in EtBr efflux incubated for 5 mins by fluorescence based assay.
Conditions: not given
Put shortly: as §1
`CCCOc1ccc(-c2cc(O)c3c(OC)cccc3n2)cc1`: the IC50 was determined as 4.1 µM.
For `CCCOc1ccc(-c2cc(OCCN3CCCCC3)c3cc(OC)c(OC)cc3n2)cc1`, the half-inhibitory concentration (IC50) worked out at 3.9 µM.
With `CCCOc1ccc(-c2cc(OCCN3CCCCCC3)c3cc(OC)ccc3n2)cc1`, the half-maximal inhibitory concentration (IC50) turned out to be 8.1 µM.
For the molecule `CCCOc1ccc(-c2cc(OCCN(CC)CC)c3cc(OC)cc(OC)c3n2)cc1`, the concentration for half-maximal inhibition (IC50) came out at 4.6 µM.
For `CCCOc1ccc(-c2cc(OCCN3CCCCC3)c3cc(OC)cc(OC)c3n2)cc1`, the concentration for half-maximal inhibition (IC50) amounted to 3.8 µM.
On the same count and under the same terms, in the case of `CCCOc1ccc(-c2cc(OCCN(CC)CC)c3cccc(OC)c3n2)cc1` it was 13.7 µM; in that of `CCCOc1ccc(-c2cc(OCCN3CCCCC3)c3c(OC)cccc3n2)cc1`, 19.1 µM.
The same measure, in the same setting: in the case of `CCCOc1ccc(-c2cc(OCCN3CCNCC3)c3ccc(OC)cc3n2)cc1` it was 5.5 µM.

As usually defined, the inhibition is the percentage by which the read-out fell short of the control. One may read the IC50 as the concentration needed to halve the response being measured.

These data come from ChEMBL document CHEMBL4145675, “2-Phenylquinoline S. aureus NorA Efflux Pump Inhibitors: Evaluation of the Importance of Methoxy Group Introduction” (J Med Chem, 2018).
